According to ChEMBL document CHEMBL3351454, “Design, synthesis, antimicrobial evaluation and molecular docking studies of some new thiophene, pyrazole and pyridone derivatives bearing sulfisoxazole moiety” (2014):
≈ marks a conversion by molar mass, not a printed value.

Experiments:
Type in all cases: functional
Streptococcus pneumoniae [1] = assay: Antimicrobial activity against Streptococcus pneumoniae RCMB 010010 assessed as inhibition zone at 5 mg/ml after 24 hrs; settings: RCMB 010010, 24 h, read-out: IZ
Outline: (§1)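 Agar diffusion on nutrient agar seeded with 10^6 CFU/mL bacteria. Filter-paper disks were loaded with 100 µL of a 5 mg/mL compound solution in DMF, with a DMF-only control. Incubation was 37 °C for 24 h. Inhibition zone in mm (mean ± SD, triplicate plates) was measured beyond the 6 mm diameter.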

Streptococcus pneumoniae [2] = assay: Antimicrobial activity against Streptococcus pneumoniae RCMB 010010 assessed as absence of turbidity after 24 hrs; settings: RCMB 010010, 24 h
Outline: (§2)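 Broth microdilution in Müller–Hinton broth. DMF stocks at 1000 µg/mL were diluted in broth to give twofold serial dilutions over 500–0.007 µg/mL. Bacterial inoculum was about 10^6 CFU/mL in 96-well plates, sealed and incubated at 37 °C for 24 h in a humid chamber. MIC was taken as the lowest concentration with no visible turbidity. DMF and uninoculated-medium controls were included. Only compounds giving zones >10 mm were tested.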

Bacillus subtilis [3] = assay: Antimicrobial activity against Bacillis subtilis RCMB 010067 assessed as inhibition zone at 5 mg/ml after 24 hrs; settings: RCMB 010067, 24 h, read-out: IZ; outline: as §1
Bacillus subtilis [4] = assay: Antimicrobial activity against Bacillis subtilis RCMB 010067 assessed as absence of turbidity after 24 hrs; settings: RCMB 010067, 24 h; outline: as §2
[5] = system: Staphylococcus epidermidis; assay: Antimicrobial activity against Staphylococcus epidermidis RCMB 010024 assessed as inhibition zone at 5 mg/ml after 24 hrs; settings: RCMB 010024, 24 h, read-out: IZ; outline: as §1
[6] = system: Staphylococcus epidermidis; assay: Antimicrobial activity against Staphylococcus epidermidis RCMB 010024 assessed as absence of turbidity after 24 hrs; settings: RCMB 010024, 24 h; outline: as §2
Escherichia coli [7] = assay: Antimicrobial activity against Escherichia coli RCMB 010052 assessed as inhibition zone at 5 mg/ml after 24 hrs; settings: RCMB 010052, 24 h, read-out: IZ; outline: as §1
Escherichia coli [8] = assay: Antimicrobial activity against Escherichia coli RCMB 010052 assessed as absence of turbidity after 24 hrs; settings: RCMB 010052, 24 h; outline: as §2
Proteus vulgaris [9] = assay: Antimicrobial activity against Proteus vulgaris RCMB 010085 assessed as inhibition zone at 5 mg/ml after 24 hrs; settings: RCMB 010085, 24 h, read-out: IZ; outline: as §1
Proteus vulgaris [10] = assay: Antimicrobial activity against Proteus vulgaris RCMB 010085 assessed as absence of turbidity after 24 hrs; settings: RCMB 010085, 24 h; outline: as §2
Klebsiella pneumoniae [11] = assay: Antimicrobial activity against Klebsiella pneumoniae RCMB 010093 assessed as inhibition zone at 5 mg/ml after 24 hrs; settings: RCMB 010093, 24 h, read-out: IZ; outline: as §1
Klebsiella pneumoniae [12] = assay: Antimicrobial activity against Klebsiella pneumoniae RCMB 010093 assessed as absence of turbidity after 24 hrs; settings: RCMB 010093, 24 h; outline: as §2
Aspergillus fumigatus [13] = assay: Antifungal activity against Aspergillus fumigatus RCMB 02568 assessed as inhibition zone at 5 mg/ml after 48 hrs; settings: RCMB 02568, 48 h, read-out: IZ
Outline: (§3)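 Disk diffusion on nutrient agar seeded with 10^4 CFU/mL fungus. Sterile filter-paper disks carried 100 µL of a 5 mg/mL DMF solution, and DMF alone served as control. Plates were incubated at 25 °C for 48 h. Mean inhibition zone in mm ± SD was read beyond the 6 mm diameter, in triplicate.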

Aspergillus fumigatus [14] = assay: Antifungal activity against Aspergillus fumigatus RCMB 02568 assessed as absence of turbidity after 48 hrs; settings: RCMB 02568, 48 h
Outline: as §2, with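 “Sabouraud liquid medium.” for “Müller–Hinton broth.”, “Fungal” for “Bacterial”, “10^4” for “10^6”, “25” for “37”, “48” for “24”, “included.” for “included. Only compounds giving zones >10 mm were tested.”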

[15] = system: Syncephalastrum racemosum; assay: Antifungal activity against Syncephalastrum racemosum RCMB 05922 assessed as inhibition zone at 5 mg/ml after 48 hrs; settings: RCMB 05922, 48 h, read-out: IZ
[16] = system: Syncephalastrum racemosum; assay: Antifungal activity against Syncephalastrum racemosum RCMB 05922 assessed as absence of turbidity after 48 hrs; settings: RCMB 05922, 48 h
Geotrichum candidum [17] = assay: Antifungal activity against Geotrichum candidum RCMB 05097 assessed as inhibition zone at 5 mg/ml after 48 hrs; settings: RCMB 05097, 48 h, read-out: IZ; outline: as §3
Geotrichum candidum [18] = assay: Antifungal activity against Geotrichum candidum RCMB 05097 assessed as absence of turbidity after 48 hrs; settings: RCMB 05097, 48 h
Outline: as §2, with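 “Sabouraud liquid medium.” for “Müller–Hinton broth.”, “Fungal” for “Bacterial”, “10^4” for “10^6”, “25” for “37”, “48” for “24”, “included.” for “included. Only compounds giving zones >10 mm were tested.”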

| MIC (Streptococcus pneumoniae [2]) | MIC (Bacillus subtilis [4]) | MIC [6] | MIC (Escherichia coli [8]) | MIC (Proteus vulgaris [10]) | MIC (Klebsiella pneumoniae [12]) | MIC (Aspergillus fumigatus [14]) | MIC [16] | MIC (Geotrichum candidum [18]) | Compound | zone of inhibition at 5000 µg/mL (Streptococcus pneumoniae [1]) | zone of inhibition at 5000 µg/mL (Bacillus subtilis [3]) | zone of inhibition at 5000 µg/mL [5] | zone of inhibition at 5000 µg/mL (Escherichia coli [7]) | zone of inhibition at 5000 µg/mL (Proteus vulgaris [9]) | zone of inhibition at 5000 µg/mL (Klebsiella pneumoniae [11]) | zone of inhibition at 5000 µg/mL (Aspergillus fumigatus [13]) | zone of inhibition at 5000 µg/mL [15] | zone of inhibition at 5000 µg/mL (Geotrichum candidum [17]) |
| --- | --- | --- | --- | --- | --- | --- | --- | --- | --- | --- | --- | --- | --- | --- | --- | --- | --- | --- |
| 0.98 µg/mL (≈ 1.84 µM) | 0.98 µg/mL (≈ 1.84 µM) | 1.95 µg/mL (≈ 3.65 µM) | 0.98 µg/mL (≈ 1.84 µM) | 3.9 µg/mL (≈ 7.31 µM) | 0.98 µg/mL (≈ 1.84 µM) | 0.98 µg/mL (≈ 1.84 µM) | 31.2 µg/mL (≈ 58.6 µM) | 0.49 µg/mL (≈ 0.918 µM) | COc1ccc(-c2c(C#N)c(S)n(-c3ccc(S(=O)(=O)Nc4onc(C)c4C)cc3)c(=O)c2C#N)cc1 | 20.6 mm | 22.4 mm | 19.9 mm | 20.6 mm | 18.6 mm | 21.4 mm | 20.4 mm | 16.3 mm | 22.4 mm |
| 0.24 µg/mL (≈ 0.486 µM) | 0.12 µg/mL (≈ 0.243 µM) | 0.98 µg/mL (≈ 1.99 µM) | 0.98 µg/mL (≈ 1.99 µM) | 7.81 µg/mL (≈ 15.8 µM) | 0.24 µg/mL (≈ 0.486 µM) | 0.49 µg/mL (≈ 0.993 µM) | 0.98 µg/mL (≈ 1.99 µM) | 0.12 µg/mL (≈ 0.243 µM) | Cc1noc(NS(=O)(=O)c2ccc(-n3c(S)c(C#N)c(-c4ccco4)c(C#N)c3=O)cc2)c1C | 22.6 mm | 23.6 mm | 21.4 mm | 21.6 mm | 18.3 mm | 22.6 mm | 22 mm | 20.6 mm | 24.3 mm |
